Data: ChEMBL document CHEMBL3244133, “Synthesis and biological activities of some uronic acids, uronates, uronamides, and urononitriles of pyrimidine nucleosides” (J Med Chem, 1978)
Each block holds one molecule with its values, some of them ahead of it. The source made the active and inactive calls. The rule behind the calls is not given here.

Experiments:
[1] = Competitive inhibition of HSV-1 pyrimidine deoxythymidine kinase using 2-[14C]deoxythymidine as substrate; design: species or system Human alphaherpesvirus 1
Method in brief: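 HSV-1 encoded pyrimidine deoxyribonucleoside kinase, purified from LMTK⁻ cells. Assay at 37 °C in 50 mM Tris pH 7.8 with 3 mM ATP·Mg²⁺, 0.3 mg/mL BSA, 0.3 mM 2-mercaptoethanol and 2% glycerol. Substrate was varied [2-¹⁴C]deoxythymidine plus analogue. Reaction was started with enzyme; aliquots were taken over time and phosphorylated product measured. Ki came from double-reciprocal plots.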

[2] = Dissociation constant, pKa of the compound; format: physicochemical
[3] = tested on: Enterococcus faecium; assay: Antimicrobial activity against Streptococcus faecium after 15 to 17 hrs by turbidity assay; format: functional; details: read-out: ED50 (the source's name)
Method in brief: (§1)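 S. faecium (ATCC 8043), washed and resuspended in saline to 100 Klett units, then diluted 10-fold as inoculum. Test compound was added to basal medium with deoxythymidine (7 μM final) or folic acid (4.53 nM final). Incubation was 15-17 h at 37 °C. Growth was taken as the turbidity change before versus after incubation, read on a Klett colorimeter with a red filter (640-700 nm).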

[4] = Retention time of the compound by liquid chromatography; format: physicochemical
Method in brief: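 Reverse-phase HPLC with a methanol-water gradient, separating uronic acids from the parent pyrimidine bases and nucleosides.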

[5] = tested on: Enterococcus faecium; assay: Antimicrobial activity against Streptococcus faecium assessed as growth inhibition at 400 uM after 15 to 17 hrs by turbidity assay in presence of 7 uM deoxythymidine; format: functional; method in brief: as §1
[6] = tested on: Enterococcus faecium; assay: Antimicrobial activity against Streptococcus faecium assessed as growth inhibition at 400 uM after 15 to 17 hrs by turbidity assay in presence of 4.53 nM folic acid; format: functional; method in brief: as §1
[7] = Antiviral activity against HSV1 CL101 infected in African green monkey Vero cells assessed as inhibition of plaque formation at 10 uM after 40 hrs relative to control; format: functional, Herpes simplex virus (type 1 / strain CL101); details: Human alphaherpesvirus 1, Vero
[8] = Antiviral activity against HSV1 CL101 infected in African green monkey Vero cells assessed as inhibition of plaque formation at 40 uM after 40 hrs relative to control; format: functional, Herpes simplex virus (type 1 / strain CL101); details: Human alphaherpesvirus 1, Vero
[9] = tested on: CCRF S-180; assay: Cytotoxicity against mouse S180 cells at 400 uM after 18 to 42 hrs relative to control; format: functional
[10] = Antiviral activity against HSV1 CL101 infected in African green monkey Vero cells assessed as inhibition of plaque formation at 400 uM after 40 hrs relative to control; format: functional, Herpes simplex virus (type 1 / strain CL101); details: Human alphaherpesvirus 1, Vero
[11] = tested on: Lacticaseibacillus casei; assay: Inhibition of Lactobacillus casei deoxythymidylate synthetase at 250 uM
[12] = tested on: L1210; assay: Inhibition of deoxythymidylate synthetase in mouse L1210 cells at 250 uM; format: cell-based
[13] = Antiviral activity against HSV1 CL101 infected in African green monkey Vero cells assessed as inhibition of plaque formation at 50 uM after 40 hrs relative to control; format: functional, Herpes simplex virus (type 1 / strain CL101); details: Human alphaherpesvirus 1, Vero
[14] = tested on: Enterococcus faecium; assay: Antimicrobial activity against Streptococcus faecium assessed as concentration required for maximum growth inhibition after 15 to 17 hrs by turbidity assay; format: functional; method in brief: as §1

Compound: O=c1ccn([C@H]2C[C@H](O)[C@@H](CO)O2)c(=O)[nH]1 [DEOXYURIDINE]
Ki [1]: 9.5 µM | pKa [2]: 9.3 | EC50 [3]: 37 µM

Compound: Nc1nc(=O)n([C@H]2C[C@H](O)[C@@H](C(=O)O)O2)cc1Br
Retention_time [4]: 3.05 min

Compound: NC(=O)[C@H]1O[C@@H](n2cc(I)c(O)nc2=O)C[C@@H]1O
Ki [1]: 1 µM | inhibition (INH) [5]: 0% | inhibition at 40 µM [8]: 78% | inhibition at 400 µM [9]: 0% | inhibition at 400 µM [10]: 96% | inhibition (INH) [6]: 28%

Compound: COC(=O)[C@H]1O[C@@H](n2cc(F)c(O)nc2=O)C[C@@H]1O
Ki [1]: 410 µM | inhibition (INH) [5]: 0% | inhibition at 400 µM [9]: 32% | inhibition at 400 µM [10]: 0% | inhibition (INH) [6]: 0% | inhibition [11]: inactive | inhibition [12]: inactive

Compound: Cc1cn([C@H]2C[C@H](O)[C@@H](CO)O2)c(=O)[nH]c1=O [DOXRIBTIMINE]
pKa [2]: 9.8 | EC50 [3]: 11 µM

Compound: O=c1[nH]cc(I)c(=O)[nH]1
Retention_time [4]: 8.85 min

Compound: Nc1nc(=O)n([C@H]2C[C@H](O)[C@@H](CO)O2)cc1Br
Retention_time [4]: 16.53 min

Compound: CC(=O)O[C@H]1C[C@H](n2cc(I)c(=O)[nH]c2=O)O[C@@H]1C(N)=O
Ki [1]: 20 µM

Compound: O=c1[nH]cc(Br)c(=O)[nH]1 [5-BROMOURACIL]
Retention_time [4]: 7.69 min

Compound: CC(=O)O[C@H]1C[C@H](n2cc(C)c(=O)[nH]c2=O)O[C@@H]1CO
Ki [1]: 58 µM

Compound: NC(=O)[C@H]1O[C@@H](n2ccc(O)nc2=O)C[C@@H]1O (stereo in doubt; 19)
Activity [14]: 600 µM | inhibition (INH) [5]: 71% | inhibition at 400 µM [9]: 0% | inhibition at 400 µM [10]: 0% | inhibition (INH) [6]: 22% | EC50 [3]: 200 µM

Compound: COC(=O)[C@H]1O[C@@H](n2ccc(=O)[nH]c2=O)C[C@@H]1O
Ki [1]: 500 µM

Now from value to molecule, other results behind:

Ki [1]: 0.2 µM | Retention_time [4]: 12.16 min
Compound: O=c1[nH]c(=O)n([C@H]2C[C@H](O)[C@@H](CO)O2)cc1Br [BROXURIDINE]
inhibition (INH) [5]: 76% | inhibition (INH) [6]: 91% | inhibition at 10 µM [7]: 99.6%

Ki [1]: 28 µM
Compound: CC(=O)O[C@H]1C[C@H](n2cc(Br)c(=O)[nH]c2=O)O[C@@H]1C#N

Ki [1]: 2.9 µM
Compound: COC(=O)[C@H]1O[C@@H](n2cc(Br)c(=O)[nH]c2=O)C[C@@H]1O

Ki [1]: 1.8 µM
Compound: N#C[C@H]1O[C@@H](n2cc(Br)c(=O)[nH]c2=O)C[C@@H]1O

Ki [1]: 0.2 µM | Retention_time [4]: 14.41 min
Compound: O=c1[nH]c(=O)n([C@H]2C[C@H](O)[C@@H](CO)O2)cc1I [IDOXURIDINE]
inhibition (INH) [5]: 12% | inhibition at 50 µM [13]: 99.7% | inhibition (INH) [6]: 71%

Ki [1]: 1.3 µM
Compound: N#C[C@H]1O[C@@H](n2cc(I)c(O)nc2=O)C[C@@H]1O
inhibition (INH) [5]: 0% | inhibition at 400 µM [9]: 0% | inhibition at 400 µM [10]: 74% | inhibition (INH) [6]: 14%

Ki [1]: 75 µM | inhibition [11]: inactive
Compound: N#C[C@H]1O[C@@H](n2cc(F)c(=O)[nH]c2=O)C[C@@H]1O
inhibition [12]: inactive

Ki [1]: 5.4 µM
Compound: Cc1cn([C@H]2C[C@H](O)[C@@H](C(=O)O)O2)c(=O)[nH]c1=O [5'-CARBOXY THYMIDINE]

Ki [1]: 1.6 µM
Compound: Cc1cn([C@H]2C[C@H](O)[C@@H](C(N)=O)O2)c(=O)[nH]c1=O
